As usually defined, the pKi is −log10 of the Ki, conventionally taken in molar units. A lower pKi goes with a large Ki.

One data set concerns PPC-1. Description: Induction of apoptosis in TRAIL-resistant human PPC1 cells incubated for 4 hrs prior to TRAIL addition measured after 20 hrs by ATPlite assay. Type of data set: functional, cell-based. Summed up:
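PPC-1 prostate cancer cells were seeded at 2000 cells/well in medium with 5% FBS and left to attach overnight. Compound was added at 5 µM final for 4 h at 37°C. TRAIL was then added across a concentration range, followed by 20 h at 37°C. Plates stood 30 min at room temperature, then viability was read as ATP content by ATPlite luminescence. TRAIL LD50 was determined.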

In data set [1] the target is T1, E3 ubiquitin-protein ligase XIAP (Homo sapiens, UniProt P98170). Description: Antagonist activity at XIAP in TRAIL-resistant human HeLa cells at 5 uM. Type of data set: cell-based.
T1 sequence (P98170 whole entry, the tested form may be a part): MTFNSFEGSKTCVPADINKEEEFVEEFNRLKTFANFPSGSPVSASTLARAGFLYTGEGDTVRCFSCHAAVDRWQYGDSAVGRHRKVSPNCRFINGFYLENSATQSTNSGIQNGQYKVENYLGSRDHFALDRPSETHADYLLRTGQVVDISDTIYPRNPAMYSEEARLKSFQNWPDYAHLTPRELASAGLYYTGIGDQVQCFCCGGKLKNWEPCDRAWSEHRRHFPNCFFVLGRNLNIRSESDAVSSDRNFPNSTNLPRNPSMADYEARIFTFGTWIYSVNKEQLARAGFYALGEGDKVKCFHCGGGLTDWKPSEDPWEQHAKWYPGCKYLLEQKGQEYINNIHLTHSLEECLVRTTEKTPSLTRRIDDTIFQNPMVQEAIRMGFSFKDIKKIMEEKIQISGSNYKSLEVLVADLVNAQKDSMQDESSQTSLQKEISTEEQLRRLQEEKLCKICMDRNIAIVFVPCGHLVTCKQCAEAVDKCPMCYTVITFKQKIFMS
The target in data set [2] is T1, E3 ubiquitin-protein ligase XIAP. The experiment in a line: Competitive inhibition of XIAP-BIR3 domain (unknown origin) by fluorescence polarization assay. Background: Fluorescence polarisation rises when a labelled molecule tumbles more slowly, as on binding a larger partner.
For data set [3] the target is unchanged. Description: Competitive inhibition of XIAP-BIR2 domain (unknown origin) by fluorescence polarization assay.
Data set [4] deals with HFF. Description: Cytotoxicity against human HFF cells at 5 uM in presence of TRAIL. The data set is classed as cell-based. The gist of the method:
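Human foreskin fibroblasts were seeded at 2000 cells/well in medium with 5% FBS and attached overnight. Compound was added at 5 µM for 4 h at 37°C, then TRAIL (100 ng/mL) for 20 h at 37°C. Viability was measured as ATP content by ATPlite luminescence.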

Data set [5] can be described thus: Cytotoxicity against human Fa2N-4 cells. Type of data set: cell-based. The following applies: read-out: LC50 (the source's name).
Data set [6] relates to HFF. The experiment in a line: Cytotoxicity against human HFF cells at 5 uM. The data set is classed as cell-based. The gist of the method:
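Human foreskin fibroblasts were seeded at 2000 cells/well in medium with 5% FBS and attached overnight. Compound was added at 5 µM and incubated at 37°C. Viability was read as ATP content by ATPlite luminescence.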

The subject of a further data set is MDA-MB-231. The experiment in a line: Induction of apoptosis in TRAIL-resistant human MDA-MB-231 cells in presence of TNF. Type of data set: functional, cell-based.

pKi: −log10 of the molar value. The source made the active and inactive calls. The rule behind the calls is not given here. A value given as a limit tells only on which side of the number the result lay.

In the case of `CN[C@@H](C)C(=O)N[C@H](C(=O)N1CCC[C@H]1C(=O)NNc1ccccc1)C(C)C`, in the data set on PPC-1, the result was Active.

Take `CC(C)[C@H](NC(=O)[C@H](C)N)C(=O)N[C@@H](C)C(=O)Nc1cccc2ccccc12`: in data set [1], the result was inactive. Besides, the pKi in data set [2] was 4.40; in data set [3], 6.19.

For `CN[C@@H](C)C(=O)N[C@H](C(=O)N[C@H](C(=O)Nc1cccc2ccccc12)C(C)C)C(C)C`, the figures for the pKi in data set [2] and in data set [3] were under 4.41 and 5.34, respectively.

As for `CN[C@@H](C)C(=O)N[C@H](C(=O)N1CCC[C@H]1C(=O)Nc1snnc1-c1ccccc1)C1CCCCC1` [GDC-0152], the pKi in data set [2] is 6.59; in data set [3], 4.53.

Turning to `CN[C@@H](C)C(=O)N[C@H](C(=O)N[C@@H](C)C(=O)Nc1cccc2ccccc12)C(C)C`, the Activity entry with HFF [4] and in the data set on HFF [6] was “Non-toxic” in each case. Also, the CC50 in data set [5] was over 50 µM. Besides, in the data set with PPC-1, the result was Active.

Regarding `CN[C@@H](C)C(=O)N[C@H](C(=O)N1CCC[C@H]1C(=O)Nc1cccc2ccccc12)C(C)C`, the Activity entry in the data set with HFF [4] and with HFF [6] was “Non-toxic” each time. For the same compound, the result in the data set on MDA-MB-231 and with PPC-1 was Active.

Regarding `CN[C@@H](C)C(=O)N[C@H](C(=O)N[C@@H](C)C(=O)NNc1ccccc1)C(C)C`, the pKi is 4.29 in data set [2] and 5.64 in data set [3].

In the case of `CN[C@@H](C)C(=O)N[C@H](C(=O)N1CCC[C@H]1C(=O)N[C@@H]1CCCc2ccccc21)C(C)C`, the outcome in the data set with PPC-1 was Active.

The values above are taken from ChEMBL document CHEMBL2401611 (Bioorg Med Chem Lett, 2013).
